This is a sample that favours compounds with a hit; in the whole collection about 3.7% have one here.
TAAR1 agonist: agonists of human TAAR1. activation, % at 3 µM. AID 624467. CHO RD-HGA16 TAAR1, Fluo-8 calcium fluorescence; vehicle wells 0%, saturating PEA agonist 100%. 360,000 tested, 0.99% active;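 active = activation above the mean activation of all test compounds in the run plus 3 SD, cut at about 38% in these data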
Target sequence (Q96RJ0 whole entry, looked up): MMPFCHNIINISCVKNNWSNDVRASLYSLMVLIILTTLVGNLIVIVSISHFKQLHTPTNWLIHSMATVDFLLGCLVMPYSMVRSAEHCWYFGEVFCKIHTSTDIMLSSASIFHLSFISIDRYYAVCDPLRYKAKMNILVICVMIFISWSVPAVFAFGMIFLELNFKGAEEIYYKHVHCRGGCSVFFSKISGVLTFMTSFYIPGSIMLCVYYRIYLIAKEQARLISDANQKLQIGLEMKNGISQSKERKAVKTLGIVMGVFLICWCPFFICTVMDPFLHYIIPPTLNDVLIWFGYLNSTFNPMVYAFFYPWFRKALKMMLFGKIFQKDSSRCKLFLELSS
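Test system: RD-HGA16 (CHO) cells co-expressing Gα16 and hTAAR1; dosing: one-point dosing at 3 µM (nominal); timing: 17-24 h seeding, 75 min 37 °C dye, 30 min RT; signal: kinetic Fluo-8 calcium fluorescence; read-out basis: % activation relative to PEA EC100 response; controls: DMSO and PEA EC100; replicates: n 1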
HCV NS3 hel inh: HCV NS3 helicase inhibition. NS3 helicase DNA unwinding, Cy5 molecular beacon fluorescence. inhibition, % at 10.9 µM. 290,000 tested, 0.56% active. AID 1800;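 active = inhibition above the mean of all tested compounds plus 3 SD, set per campaign, cut at about 35% in these data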;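 also: 0% = DMSO wells and 100% = thioflavine S control wells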
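Assay system – hepatitis C virus NS3 helicase domain fragment enzyme · Buffer or medium – MOPS pH 6.5, MgCl2, DTT, Tween20, BSA · Reagent – Cy5/quencher beacon DNA duplex and ATP to start · Compound – single 10.9 µM dose · Timing – 1 h at 25 °C · Technique – Cy5 beacon fluorescence read at start and 1 h · Measure – % inhibition of unwinding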
rCAG RNA binder: binds r(CAG) RNA repeats; 370,000 tested, 1.3% active; inhibition, % at 3 µM; r(CAG) RNA repeat, TO-PRO-1 dye displacement fluorescence;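 active = inhibition above the plate cutoff, the mean of all test compounds on that plate plus 3 SD, cut at about 35% in these data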;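 also: 0% = DMSO alone and 100% = 100 µM mitoxantrone as full dye displacement; higher means more dye released from RNA so lower well fluorescence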
HCV core dimer: blocks dimerization of HCV core protein; TR-FRET GST/Flag-core106 dimerization, 1536-well; inhibition, % at 5 µM; 300,000 tested, 0.33% active; AID 1899;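 active = inhibition above the mean of all tested compounds plus 3 SD, set per screening campaign, cut at about 45% in these data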
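Test system: GST/Flag-tagged HCV core106 proteins; Medium: KF-containing HEPES buffer, pH 7.45, DTT, CHAPS, BSA; Times: compound-protein-antibody incubation 4 h at 22.5 °C; Detection: TR-FRET 671 and 617 nm emission; Benchmarks: wells lacking GST-core106 and wells with excess unlabelled core106.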
TAAR1 antagonist: human TAAR1 antagonism; Q96RJ0; CHO RD-HGA16 TAAR1, Fluo-8 calcium fluorescence, antagonist; inhibition, % at 3 µM; 360,000 tested, 1.5% active; AID 624466;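 active = inhibition above a per-plate cutoff, the mean inhibition of test compounds on that plate plus 3 SD, cut at about 49% in these data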;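 also: 0% = DMSO plus EC80 beta-PEA response and 100% = DMSO alone without agonist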
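Material: RD-HGA16 CHO cells with stable hTAAR1 and Gα16; Dosing: single nominal final test compound concentration of 3 µM; Schedule: seeding 17-24 h prior, 75-min 37 °C, 30-min RT dye loading; Detection: kinetic Fluo-8 calcium fluorescence measurement; Measure: % inhibition from peak post-agonist over basal fluorescence ratio; Benchmarks: vehicle and agonist controls.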
rCAG bind conf: r(CAG) RNA repeat binding, confirmation | inhibition, % at 3 µM | shares compounds with rCAG RNA binder | TO-PRO-1 dye displacement fluorescence | 4,300 tested, 70% active;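 active = inhibition above a per-plate cutoff, the mean inhibition of sample wells plus 3 SD, cut at about 35% in these data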;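 also: loss of TO-PRO-1 fluorescence as compound displaces dye from 1x1 AA loop RNA; 0% = DMSO only wells and 100% = 100 µM mitoxantrone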
dCAG dye counter: DNA CAG dye complex inhibition counter-screen; shares compounds with rCAG RNA binder; d(CAG) DNA oligo TO-PRO-1 dye displacement, fluorescence; inhibition, % at 3 µM; 4,300 tested, 94% active;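 active = inhibition above its plate's cutoff, the mean test-well inhibition plus 3 SD, cut at about 4.8% in these data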;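 also: 0% = DNA dye mix with DMSO and 100% = 100 µM mitoxantrone; hits displace the dye from DNA and so lower well fluorescence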
* hit, by the source's call; nt = no result given.

SMILES | TAAR1 agonist | HCV NS3 hel inh | rCAG RNA binder | HCV core dimer | TAAR1 antagonist | rCAG bind conf | dCAG dye counter
O=C(CCN1C(=O)/C(=C/c2ccc(F)cc2)SC1=S)NCCc1ccc(O)cc1 | 6 | 16 | 6 | 3 | 13 | nt | nt
O=C(Nc1cc(S(=O)(=O)Nc2ccccc2Cl)ccc1O)c1ccc(F)cc1F | 6 | nt | 25 | nt | 25 | nt | nt
O=C(CCN1C(=O)S/C(=C/c2ccc(F)cc2)C1=O)Nc1ccc(O)c(C(=O)O)c1 | 0 | 11 | 51* | 10 | -6 | 36* | 9.1*
CCOC(=O)c1c(NC(=O)c2ccccc2C(=O)O)sc2c1CCC2 | 2 | 27 | 47* | -9 | -6 | 29 | 7.3*
COc1cc(C(=O)Nc2ccc(S(=O)(=O)Nc3cc(C)on3)cc2)cc(OC)c1OC | -4 | 3 | 10 | -5 | 13 | nt | nt
O=C(Nc1ccc(S(=O)(=O)Nc2nccs2)cc1)c1cccc(F)c1 | -1 | -9 | 13 | 6 | -13 | nt | nt
COc1ccc(Cl)c(NC(=O)C/C(C)=N/NC(=O)CCc2ccccc2)c1 | 2 | -6 | 37* | 7 | -28 | 3 | 0
COC(=O)[C@]1(CC(C)C)NC=C(C(=O)c2ccccc2)[C@@H]1c1cccs1 | -1 | nt | 12 | nt | 6 | nt | nt
C=CCOc1ccc(Br)cc1/C=C1/SC(=Nc2ccc(C(=O)O)cc2)NC1=O | 6 | 17 | 13 | nt | -20 | nt | nt
CSc1ccc(C(c2c(C(=O)O)[nH]c3ccccc23)c2c(C(=O)O)[nH]c3ccccc23)cc1 | 1 | 6 | 89* | 35 | -19 | 82* | 50*
COC(=O)[C@]12C[C@H](CC(=O)N3CCCC3)C(=O)N(Cc3ccccc3)C1=C[C@H](C(C)(C)C)O[C@@H]2C | -1 | nt | 0 | nt | 0 | nt | nt
Cc1ccc(C(C)C)c(OCC(=O)NNC(=O)Nc2ccccc2)c1 | 5 | nt | -1 | -4 | -13 | nt | nt
O=C(CN1C(=O)S/C(=C\c2ccccc2)C1=O)Nc1cc([N+](=O)[O-])ccc1O | 7 | 16 | 80* | 15 | 20 | 61* | 24*
Cc1snc(S(=O)(=O)/C(C#N)=N/Nc2ccc(C(F)(F)F)cc2)c1C#N | 6 | -4 | 68* | 5 | 12 | 78* | 35*
CCC(C)(C)C(=O)N1CCc2cc(S(=O)(=O)N(C)Cc3ccco3)ccc21 | nt | nt | 5 | nt | nt | nt | nt
O=C(CCN1C(=O)S/C(=C\c2ccc(F)cc2)C1=O)Nc1ccc(C(=O)O)c(O)c1 | 2 | 9 | 68* | 10 | -4 | 43* | 11*
COc1ccc(/C=N/NC(=O)c2[nH]c3ccc(C)cc3c2-c2ccccc2)c(C(=O)O)c1OC | -1 | 30 | 39* | -1 | -2 | 46* | 15*
CCOc1cc(Br)cc(/C=C2\SC(=Nc3ccccc3)NC2=O)c1O | 11 | -8 | 67* | 10 | 9 | 83* | 47*
O=C(Nc1cc(S(=O)(=O)N2CCCCC2)ccc1O)c1ccccc1NS(=O)(=O)c1ccc(F)c(F)c1 | 12 | -25 | 85* | 13 | 4 | 88* | 64*
O=C(Nc1ccc(S(=O)(=O)Nc2nccs2)cc1)c1cc(-c2ccccn2)nc2ccccc12 | 7 | -24 | 66* | 15 | -11 | 61* | 26*
CN(C)c1cccc(C(=O)Nc2ccc(S(=O)(=O)Nc3nccs3)cc2)c1 | 1 | nt | 36* | nt | -6 | 28 | 10.0*
CC(=O)CC[C@@H]1CC[C@]2(CCCN(C(=O)c3ccccc3)C2)O1 | nt | nt | 0 | nt | nt | nt | nt
Cc1ccc(OC(=O)CCC(=O)Nc2ccc(S(=O)(=O)Nc3cc(C)on3)cc2)cc1 | 14 | -9 | -1 | -2 | -4 | nt | nt
CCOC(=O)c1c(NC(=O)c2c(C(=O)O)cccc2[N+](=O)[O-])sc2c1CCCC2 | 10 | 23 | 47* | 6 | -24 | 34 | 10.0*
CCOc1cc(/C=C2/SC(=S)N(Cc3ccccc3)C2=O)ccc1O | 12 | 7 | 37* | -6 | 10 | 42* | 24*
SMILES | TAAR1 agonist | HCV NS3 hel inh | rCAG RNA binder | HCV core dimer | TAAR1 antagonist | rCAG bind conf | dCAG dye counter
O=C(Nc1cccc(S(=O)(=O)N2CCCCC2)c1)c1ccccc1NS(=O)(=O)c1ccc(F)cc1 | 7 | 8 | 61* | 32 | 13 | 76* | 36*
O=C(CCNC(=O)c1ccccc1Cl)Nc1ccc(S(=O)(=O)Nc2nccs2)cc1 | 1 | nt | 8 | nt | -5 | nt | nt
O=C(Nc1ccc(S(=O)(=O)Nc2ncccn2)cc1)c1cccc(Br)c1 | 0 | 0 | -1 | nt | -2 | nt | nt
Cc1snc(S(=O)(=O)/C(C#N)=N\Nc2ccccc2)c1C#N | 17 | -1 | 15 | 2 | 2 | nt | nt
CCc1ccc(N=C2NC(=O)/C(=C/c3cc(Br)c(OCC(=O)O)c(OC)c3)S2)cc1 | 2 | 22 | 57* | 8 | -15 | 56* | 19*
Cc1onc(-c2c(F)cccc2Cl)c1C(=O)Nc1ccc(S(=O)(=O)N2CCOCC2)cc1 | 2 | nt | 3 | nt | 38 | nt | nt
CCCCS(=O)(=O)N1C2=NC(C(=O)OCC)=C(C(=O)OCC)C3N(Cc4ccc(Br)cc4)c4ccccc4[C@]23C[C@H]1C(=O)OC (stereo partly drawn) | 1 | nt | 13 | nt | -23 | nt | nt
Cc1ccccc1CN1CCCCC(NC(=O)c2c(F)cccc2F)C1=O (stereo not drawn) | nt | nt | 0 | nt | nt | nt | nt
O=C(CCN1C(=O)S/C(=C\c2ccc(F)cc2)C1=O)Nc1ccc(O)cc1C(=O)O | -3 | 22 | 49* | 7 | -21 | 28 | 6.8*
COc1cc(/C=C2\CC/C(=C\c3cc(OC)c(O)c(OC)c3)C2=O)cc(OC)c1O | 3 | 28 | 36* | -12 | 14 | 40* | 15*
Cc1onc(-c2c(F)cccc2Cl)c1C(=O)Nc1cc(S(=O)(=O)N2CCCCC2)ccc1O | 13 | nt | 52* | nt | 20 | 36* | 12*
O=C(CCN1C(=O)S/C(=C\c2ccc(Cl)cc2)C1=O)Nc1ccc(C(=O)O)cc1 | 6 | 8 | -1 | 17 | -23 | nt | nt
CCOC(=O)c1sc(NC(=O)c2ccccc2C(=O)O)c(C(=O)OCC)c1C | 2 | 26 | 45* | 13 | -47 | 35* | 7.7*
Cc1ccc(N2CCN(/N=C\c3cccnc3)CC2)cc1 | nt | nt | 0 | nt | nt | nt | nt
COc1ccc(-n2c(SCC(=O)Nc3cc(C)c(NC(=O)c4ccccc4)cc3OC)nnc2-c2ccco2)cc1 | nt | nt | 12 | nt | nt | nt | nt
O=C(Nc1ccc(S(=O)(=O)Nc2nccs2)cc1)C1=NN(c2ccccc2)C(=O)CC1 | 0 | 33 | 36* | 14 | -11 | 29 | 14*

Compound activity: PubChem BioAssay, The Scripps Research Institute Molecular Screening Center
